ChEMBL document CHEMBL4513216, “Probing the Open Global Health Chemical Diversity Library for Multistage-Active Starting Points for Next-Generation Antimalarials” (ACS Infect Dis, 2020)

Experiment: Toxicity liver stage against HepG2, at 10uM
Format: cell-based
Design: test concentration 10 uM, cell line HepG2-A16-CD81EGFP
Conditions: human, HepG2-A16-CD81EGFP cells; read-out: INHIBITION
In short: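 Uninfected HepG2-A16-CD81EGFP cells, 3 × 10^3 per well, 1536-well, plated on prespotted compound at 10 μM final, parasite-free screening media added to match infected plates; puromycin 10 μM positive, DMSO 0.5% negative; run in parallel with 48 h PbLuc assay at 37 °C, 5% CO2; viability by CellTiter-Glo luminescence, normalized to controls.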

Q: For `CC(C)OCCSCCn1nc2ccccn2c1=O`, which cytotoxicity at 10 µM is on record?
A: Its cytotoxicity at 10 µM is 3.36%.

Q: Which cytotoxicity at 10 µM does the source give for `CC(=O)c1c(F)cccc1NC1CCN(S(=O)(=O)C2CC2)CC1` here?
A: Its cytotoxicity at 10 µM is 12.5%.

Q: For `CCOc1ncccc1CNC(=O)Nc1ccc(CC)cc1`, which cytotoxicity at 10 µM is on record?
A: Its cytotoxicity at 10 µM is -23.7%.

Q: With `c1ccc(CN2CCc3nnc(CN4CCCCC4)n3CC2)nc1` as the compound, how does the cytotoxicity at 10 µM read?
A: The cytotoxicity at 10 µM was 3.73%.

Q: Which cytotoxicity at 10 µM does the source give for `COc1cc(C(=O)N(Cc2cnn(C)c2)C(C)C)ccc1OCC(N)=O` here?
A: The cytotoxicity at 10 µM was -5.45%.

Q: Which cytotoxicity at 10 µM does the source give for `O=C(c1ccno1)N1CCC2(CC1)C(=O)N(CC1CC1)c1ccccc12` here?
A: Its cytotoxicity at 10 µM is 7.85%.

Q: Which cytotoxicity at 10 µM does the source give for `Cc1ccc(CN2CCC(CNC(=O)Cn3cncn3)CC2)cc1` here?
A: Its cytotoxicity at 10 µM is 1.22%.

Q: For `CC(C)n1c(=O)c2ccccc2n(CCCN(C)C)c1=O`, which cytotoxicity at 10 µM is on record?
A: The cytotoxicity at 10 µM was -13.2%.

Q: Which cytotoxicity at 10 µM does the source give for `CN(C)c1ccc(CNC2=NCCCN2)cc1` here?
A: The cytotoxicity at 10 µM was -39.9%.

Q: For `O=C(NCCCN1CCCCC1)c1ccc(-n2ccc3ccccc32)s1`, which cytotoxicity at 10 µM is on record?
A: The cytotoxicity at 10 µM was -6.19%.

Q: Which cytotoxicity at 10 µM does the source give for `COc1ccsc1C(=O)Nc1cc(Br)c(=O)n(C)c1` here?
A: The cytotoxicity at 10 µM was -11%.

Q: For `c1ccc(SCCN2CCCC(Cn3ccnc3)C2)cc1` (stereo unspecified), which cytotoxicity at 10 µM is on record?
A: Its cytotoxicity at 10 µM is 2.92%.

Q: Which cytotoxicity at 10 µM does the source give for `CC(C)C(O)C1CCN(c2ccnc(C(=O)NCc3ccco3)c2)CC1` (stereo unspecified) here?
A: The cytotoxicity at 10 µM was -0.598%.

Q: For `CCc1cccc(N2CCC(NC(=O)c3ccco3)CC2)c1`, which cytotoxicity at 10 µM is on record?
A: The cytotoxicity at 10 µM was -4.38%.

Q: For `Cc1cc(NCc2ccc(CO)cc2)n2nc(C)cc2n1`, which cytotoxicity at 10 µM is on record?
A: Its cytotoxicity at 10 µM is -7.38%.

Q: Which cytotoxicity at 10 µM does the source give for `Cc1cc(C)n(CC(C)NC(=O)C(C)(C)c2ccccc2F)n1` (stereo unspecified) here?
A: Its cytotoxicity at 10 µM is -2.58%.

Q: Which cytotoxicity at 10 µM does the source give for `CC(=O)Nc1nc(CN(C)CC2CCCN2c2cccnn2)cs1` (stereo unspecified) here?
A: Its cytotoxicity at 10 µM is 15.1%.

Q: For `O=S(=O)(C1CC1)N1CCC[C@]2(C[C@@H](Oc3ccccn3)CO2)C1`, which cytotoxicity at 10 µM is on record?
A: The cytotoxicity at 10 µM was -144%.

Q: With `COC1COC2(CCN(C(=O)c3ccccc3F)CC2)C1` (stereo unspecified) as the compound, how does the cytotoxicity at 10 µM read?
A: Its cytotoxicity at 10 µM is -92.4%.

Q: Which cytotoxicity at 10 µM does the source give for `Cn1cc(CCNC(=O)c2cc3ccccc3nc2N2CCCC2)cn1` here?
A: The cytotoxicity at 10 µM was -1.29%.

Q: For `COc1ccc(N(C)C(=O)C2CN(C)CCO2)cc1Cl` (stereo unspecified), which cytotoxicity at 10 µM is on record?
A: Its cytotoxicity at 10 µM is -46.4%.

Q: For `O=C([C@@H]1CCO[C@@H]2CCN(CC3CC3)C[C@H]21)N1CCCC1`, which cytotoxicity at 10 µM is on record?
A: The cytotoxicity at 10 µM was -103%.

Q: Which cytotoxicity at 10 µM does the source give for `O=C(CCNS(=O)(=O)c1ccccc1F)NCc1ccoc1` here?
A: The cytotoxicity at 10 µM was -16.5%.

Q: For `CCOc1ncccc1C(=O)N1CCCC1c1c(C)nn(C)c1Cl` (stereo unspecified), which cytotoxicity at 10 µM is on record?
A: The cytotoxicity at 10 µM was 0.534%.

Q: With `O=C(NCc1ccccc1-n1cccn1)C1CC2(CCNCC2)CN1` (stereo unspecified) as the compound, how does the cytotoxicity at 10 µM read?
A: The cytotoxicity at 10 µM was -0.413%.

Q: Which cytotoxicity at 10 µM does the source give for `Cc1cc(C)n(C2CCCN(C(=O)CCCNc3ncccn3)C2)n1` (stereo unspecified) here?
A: The cytotoxicity at 10 µM was 5.15%.

Q: For `COCCN(Cc1ccco1)Cc1nc(-c2ccccc2)no1`, which cytotoxicity at 10 µM is on record?
A: Its cytotoxicity at 10 µM is 6.4%.

Q: For `CC(C)(NCC(=O)N1CCCC(C(N)=O)C1)c1ccc(Cl)cc1` (stereo unspecified), which cytotoxicity at 10 µM is on record?
A: Its cytotoxicity at 10 µM is 3.36%.

Q: With `Cc1cc(C)c2c(c1)C(CC(=O)O)C(=O)N2` (stereo unspecified) as the compound, how does the cytotoxicity at 10 µM read?
A: The cytotoxicity at 10 µM was 7.16%.

Q: Which cytotoxicity at 10 µM does the source give for `CCSCc1nc(O)c2nnn(C3CCN(Cc4ccco4)CC3)c2n1` here?
A: Its cytotoxicity at 10 µM is 8.79%.

Q: With `CC(Cc1cccc(Cl)c1)NC(=O)Nc1cnn(CC(N)=O)c1` (stereo unspecified) as the compound, how does the cytotoxicity at 10 µM read?
A: The cytotoxicity at 10 µM was -15%.

Q: Which cytotoxicity at 10 µM does the source give for `Cc1cccc(S(=O)(=O)N2Cc3c(CN(C)C)nn(C)c3C2)c1` here?
A: The cytotoxicity at 10 µM was -0.53%.

Q: With `O=C(Nc1cc(C(F)(F)F)c[nH]c1=O)c1ccco1` as the compound, how does the cytotoxicity at 10 µM read?
A: Its cytotoxicity at 10 µM is -8.28%.

Q: Which cytotoxicity at 10 µM does the source give for `COCCN1CCC2(CCCN(c3ncc(F)cn3)C2)C1` (stereo unspecified) here?
A: The cytotoxicity at 10 µM was 4.71%.

Q: With `Cc1nc(C)c(C(=O)N2CCCC2c2nc(O)cc(C(C)C)n2)s1` (stereo unspecified) as the compound, how does the cytotoxicity at 10 µM read?
A: Its cytotoxicity at 10 µM is -29.4%.

Q: For `Cc1ccncc1NC(=O)C1CSc2ncc(C)c(=O)n2C1` (stereo unspecified), which cytotoxicity at 10 µM is on record?
A: Its cytotoxicity at 10 µM is -6.53%.

Q: Which cytotoxicity at 10 µM does the source give for `O=c1c2cnc(N3CCOCC3)nc2ccn1-c1ccccc1` here?
A: Its cytotoxicity at 10 µM is -3.12%.

Q: With `CCn1ncnc1CN1CCOC(Cc2cccc3ccccc23)C1` (stereo unspecified) as the compound, how does the cytotoxicity at 10 µM read?
A: The cytotoxicity at 10 µM was 2.53%.

Q: Which cytotoxicity at 10 µM does the source give for `CCN1CCc2[nH]cnc2C12CCN(c1ncc(C(=O)O)cc1Cl)CC2` here?
A: The cytotoxicity at 10 µM was 1.46%.

Q: With `CC(=O)N1CCC(NC(=O)CN2CCCc3c(F)ccc(C)c32)CC1` as the compound, how does the cytotoxicity at 10 µM read?
A: The cytotoxicity at 10 µM was -7.68%.

Q: Which cytotoxicity at 10 µM does the source give for `CCC(=O)Nc1cccc(OCC(=O)N2C[C@H]3CC[C@H]2C3)c1` here?
A: Its cytotoxicity at 10 µM is -2.18%.

Q: With `CCC(C)C(=O)NCCc1nc(C(F)(F)F)cs1` (stereo unspecified) as the compound, how does the cytotoxicity at 10 µM read?
A: Its cytotoxicity at 10 µM is 2.08%.

Q: For `COc1ccc(F)c(CN2CCCC(O)(CNCC(C)(C)C)C2=O)c1` (stereo unspecified), which cytotoxicity at 10 µM is on record?
A: The cytotoxicity at 10 µM was 12.2%.

Q: For `Cc1nc(CN2CCCC2c2noc(C3CC3)n2)nc2ccccc12` (stereo unspecified), which cytotoxicity at 10 µM is on record?
A: The cytotoxicity at 10 µM was -19%.

Q: For `COc1ccc(-c2c(C)nn3c(=N)c(C#N)n[nH]c23)cc1`, which cytotoxicity at 10 µM is on record?
A: Its cytotoxicity at 10 µM is -8.26%.

Q: For `CCOC1CCN(C(=O)Nc2ccc(=O)n(C)c2)CC1`, which cytotoxicity at 10 µM is on record?
A: The cytotoxicity at 10 µM was -10.4%.

Q: Which cytotoxicity at 10 µM does the source give for `O=C(CCc1ccccc1)C1CCCN(Cc2cncn2C2CC2)C1` (stereo unspecified) here?
A: Its cytotoxicity at 10 µM is -7.12%.

Q: With `CN(Cc1cccc(C#N)c1)c1ncc(C(N)=O)cc1Cl` as the compound, how does the cytotoxicity at 10 µM read?
A: The cytotoxicity at 10 µM was 1.33%.

Q: Which cytotoxicity at 10 µM does the source give for `Cc1cc(CN2CCC(c3nccn3C(C)C)CC2)ccc1F` here?
A: Its cytotoxicity at 10 µM is 5.22%.

Q: Which cytotoxicity at 10 µM does the source give for `COc1cc2nc(C)n(CC(=O)NCCCN(C)C)c(=O)c2cc1OC` here?
A: Its cytotoxicity at 10 µM is 2.11%.

Q: For `CN(Cc1ccc(F)cc1)C(=O)Cn1nc(-c2ccc(F)cc2)oc1=O`, which cytotoxicity at 10 µM is on record?
A: The cytotoxicity at 10 µM was 8.68%.

Q: For `O=C(NCCc1ccccn1)Nc1cc(C(F)(F)F)c[nH]c1=O`, which cytotoxicity at 10 µM is on record?
A: The cytotoxicity at 10 µM was -6.78%.

Q: For `CC1CN(CC(=O)NC2CCCC2)CCN1c1ccc2nncn2n1` (stereo unspecified), which cytotoxicity at 10 µM is on record?
A: Its cytotoxicity at 10 µM is -1.58%.

Q: For `c1ccc(-n2cc(CN3CCCC3Cn3cncn3)nn2)cc1` (stereo unspecified), which cytotoxicity at 10 µM is on record?
A: Its cytotoxicity at 10 µM is -0.0716%.

Q: Which cytotoxicity at 10 µM does the source give for `Cc1cc(C)n(CC2CN(Cc3noc(C4CC4)n3)CCO2)n1` (stereo unspecified) here?
A: Its cytotoxicity at 10 µM is 2.79%.

Q: Which cytotoxicity at 10 µM does the source give for `CCN1CC(C(=O)N2CCN(CCn3cccc3)CC2)CC1=O` (stereo unspecified) here?
A: Its cytotoxicity at 10 µM is -3.64%.
